Reference: ChEMBL document CHEMBL4017549, “Structural Basis of Inhibition of ERα-Coactivator Interaction by High-Affinity N-Terminus Isoaspartic Acid Tethered Helical Peptides” (J Med Chem, 2017)
The source made the active and inactive calls. No cut-off for these calls is given here.

How the values were obtained:
[1] = tested on: MDA-MB-231; experiment: Cytotoxicity against human MDA-MB-231 cells assessed as reduction in cell viability up to 40 uM after 24 hrs by MTT assay; assay type: functional, cell-based
In short: (§1)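 MTT read-out. 5000−10000 cells/well seeded overnight in their own medium: MCF7 and MCF10A in DMEM with phenol red, 10% FBS, 37 °C, 5% CO2; T47D in RPMI1640 with insulin and 10% FBS; MDA-MB-231 in L-15, 10% FBS, no CO2. Serial peptide dilutions or DMSO for 20 h at 37 °C, then MTT 4 h more; formazan in DMSO, A570.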

[2] = tested on: MCF7; experiment: Cytotoxicity against human MCF7 cells assessed as reduction in cell viability after 24 hrs by MTT assay; assay type: functional, cell-based; in short: as §1
[3] = tested on: MCF7; experiment: Cytotoxicity against human MCF7 cells assessed as reduction in cell viability at 1 uM after 24 hrs by MTT assay relative to control; assay type: cell-based; conditions: mcf7, 24 h
[4] = tested on: MCF7; experiment: Cytotoxicity against human MCF7 cells assessed as reduction in cell viability at 5 uM after 24 hrs by MTT assay relative to control; assay type: cell-based; conditions: mcf7, 24 h
[5] = tested on: T47D; experiment: Cytotoxicity against human T47D cells assessed as reduction in cell viability up to 40 uM after 24 hrs by MTT assay; assay type: functional, cell-based; in short: as §1
[6] = tested on: MCF-10A; experiment: Cytotoxicity against human MCF10A cells assessed as reduction in cell viability up to 40 uM after 24 hrs by MTT assay; assay type: cell-based; in short: as §1
[7] = tested on: MCF7; experiment: Cytotoxicity against human MCF7 cells assessed as cell viability at 20 uM after 24 hrs by MTT assay; assay type: functional; conditions: MCF7, 24 h, read-out: Activity
[8] = target: T1, Estrogen receptor (Homo sapiens) (UniProt P03372); experiment: Inhibition of ERalpha in human MCF7 cells assessed as downregulation of 17beta-estradiol-mediated pS2 mRNA expression at 5 uM preincubated for 4 hrs followed by 17beta-estradiol addition measured after 16 hrs by quantitative RT-PCR analysis; assay type: cell-based
T1 sequence (whole entry): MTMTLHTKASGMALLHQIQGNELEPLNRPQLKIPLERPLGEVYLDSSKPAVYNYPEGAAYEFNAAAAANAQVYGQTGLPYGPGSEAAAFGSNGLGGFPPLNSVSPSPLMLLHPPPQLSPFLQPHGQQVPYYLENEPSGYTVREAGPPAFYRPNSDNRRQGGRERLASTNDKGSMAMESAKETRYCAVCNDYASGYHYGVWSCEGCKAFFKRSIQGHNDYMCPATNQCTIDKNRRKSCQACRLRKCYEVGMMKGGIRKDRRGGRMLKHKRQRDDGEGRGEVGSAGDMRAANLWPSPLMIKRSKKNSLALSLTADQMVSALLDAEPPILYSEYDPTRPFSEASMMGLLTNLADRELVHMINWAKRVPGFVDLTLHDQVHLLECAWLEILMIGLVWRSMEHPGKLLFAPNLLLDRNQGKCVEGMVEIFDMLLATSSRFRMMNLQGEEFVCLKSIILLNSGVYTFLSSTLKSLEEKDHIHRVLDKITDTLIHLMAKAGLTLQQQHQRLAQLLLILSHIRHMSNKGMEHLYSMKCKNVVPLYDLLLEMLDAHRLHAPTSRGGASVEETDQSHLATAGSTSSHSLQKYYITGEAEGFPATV
In short: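 MCF-7 cells hormone-depleted 72 h in phenol red-free DMEM with 5% charcoal-treated serum, given peptides or DMSO for 4 h, then 100 nM 17β-estradiol or DMSO for 16 h. pS2 mRNA measured by quantitative RT-PCR, normalized to β-actin. Three independent experiments, mean ± SEM.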

[9] = target: T1, Estrogen receptor (Homo sapiens); experiment: Inhibition of recombinant human GFP-fused ERalpha LBD (301 to 553 residues) expressed in human […] cells assessed as downregulation of 17beta-estradiol-induced transcription at 5 uM preincubated for 4 hrs followed by E2 addition measured after 20 hrs in presence of tamoxifen by dual luciferase reporter gene assay; assay type: cell-based
In short: (§2)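 U2OS cells in phenol red-free DMEM with 10% charcoal-stripped FBS, transfected 4 h with pEGFP-C1-ERα, 3XERE firefly luciferase reporter and pRL-TK Renilla plasmids. Peptides for 4 h, then 10 nM E2 or DMSO for 20 h. Lysates read by dual-luciferase; firefly normalized to Renilla, then to DMSO-treated control. SEM from more than two independent experiments.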

[10] = target: T1, Estrogen receptor (Homo sapiens); experiment: Inhibition of recombinant human GFP-fused ERalpha LBD (301 to 553 residues) expressed in human […] cells assessed as downregulation of 17beta-estradiol-induced transcription at 5 uM preincubated for 4 hrs followed by E2 addition measured after 20 hrs by dual luciferase reporter gene assay; assay type: cell-based; in short: as §2
[11] = tested on: MCF7; experiment: Cytotoxicity against human MCF7 cells assessed as cell viability up to 100 uM after 24 hrs by MTT assay; assay type: functional, cell-based; in short: as §1

| SMILES | Activity [1] | Activity [2] | IC50 ([2]; MCF7, 24 h) [µM] | Activity [3] [%] | Activity [4] [%] | Activity [5] | Activity [6] | viability at 20 µM [7] [%] | inhibition [8] | inhibition [9] | inhibition [10] | Activity [11] |
| --- | --- | --- | --- | --- | --- | --- | --- | --- | --- | --- | --- | --- |
| CC[C@H](C)[C@@H]1NC(=O)C[C@H](NC(=O)[C@H](CCCNC(=N)N)NC(=O)CCNC(=O)[C@H](Cc2c[nH]c3ccccc23)NC(C)=O)C(=O)NCC(C(=O)N[C@@H](CCCNC(=N)N)C(=O)NC(CC(C)(C)C)C(=O)NC(CC(C)(C)C)C(=O)N[C@@H](CCC(N)=O)C(N)=O)NC(=O)C(CC(C)(C)C)NC1=O (some centres undefined) | inactive | Dose-dependent effect | 12 | < 20 | < 20 | Active | Non-Toxic | 14 | Active | Active | Active | – |
| CC/C(=C(\c1ccccc1)c1ccc(OCCN(C)C)cc1)c1ccccc1 [TAMOXIFEN] | – | – | – | < 20 | < 20 | – | – | – | – | – | – | Active |
